For series [1], the system named is RGC-5 cells. The series can be described thus: NMDA / glutamate excitotoxicity model. As to conditions: native and SS-differentiated; up to 5 mM, up to 48 hrs; data not shown. The format is cell-based, mouse.
The test system of series [2] is RGC-5 cells. Briefly: Staurosporine differentiation and morphology of RGC-5 cells. In kind it is cell-based, mouse.
The subject of series [3] is RGC-5 cells. The series can be described thus: Induction of apoptosis and probe activation by cytotoxic agents. In kind it is cell-based, mouse.
The target of a further series is T1, caspase 3 (Homo sapiens, UniProt P42574).
T1 sequence (P42574 29-175 limits assumed): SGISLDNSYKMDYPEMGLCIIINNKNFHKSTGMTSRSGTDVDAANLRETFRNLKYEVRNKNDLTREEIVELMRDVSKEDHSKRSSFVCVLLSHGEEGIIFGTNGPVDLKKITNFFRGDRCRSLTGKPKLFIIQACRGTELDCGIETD
T1 sequence (P42574 176-277 limits assumed): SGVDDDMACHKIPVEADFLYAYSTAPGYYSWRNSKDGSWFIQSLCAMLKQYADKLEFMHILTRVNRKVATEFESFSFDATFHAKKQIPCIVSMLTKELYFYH
The series can be described thus: Caspase 3 probe cleavage. In kind it is biochemical. The settings on record: HEPES buffer pH 7.4, 10 mM DTT, 37°C, 640/680 nm. The procedure, abridged: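 Human recombinant caspase 3 (E. coli-expressed; 50 U, 1.4 × 10−6 mg) is pre-equilibrated for 10 min at 37°C in the stated buffer with 0.1% CHAPS, 10% glycerol and 1 mM EDTA. Quenched test compound (2 µM solution) is added, and fluorescence is read continuously for 30 min at 37°C. Signals are background-subtracted and normalized to enzyme mass. Initial 0–5 min rates come from linear fits; Km and kcat come from nonlinear regression of cleavage rates.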

In series [4] the test system is RGC-5 cells. The series can be described thus: Non-target activation in healthy cells, LysoTracker co-localization. In kind it is cell-based, mouse.
The test system of series [5] is RGC-5 cells. In kind it is cell-based, mouse. The settings on record: FITC-annexin V; compared to 3 with Alexa Fluor 647-annexin V; data not shown. The procedure, abridged: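 RGC-5 cells are grown in phenol-free DMEM with 10% FBS at 37°C and 5% CO2. They are given 5 µM staurosporine in growth medium for 3 h, then co-incubated for 30 min with up to 10 µM quenched test compound plus FITC-annexin V. Propidium iodide (500 nM) is added for 5 min. Cells are rinsed three times in phenol-free medium and imaged by fluorescence microscopy.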

In series [6] the test system is retinal ganglion cell apoptosis. The settings on record: directly applied into the vitreous humor; models of RGC degeneration; ref [6],[10]; cited from earlier work.
For series [7] the following is noted: in vivo; cited from earlier work.
Where [8] appears, read: Figures 5–7, S9, S10 (ionomycin), Figure 6 (SS), doxorubicin data not shown.

These results are taken from article PMC3447108 (Bioconjugate chemistry, 2012).

Like-named read-outs stand apart in the source and are kept apart here.

Turning to `CN[C@H](CC(=O)O)C(=O)O` [NMDA], the loss in viability entry in the series on RGC-5 cells [1] is “no loss in viability”.
As to `CN[C@@H]1C[C@H]2O[C@@](C)([C@@H]1OC)n1c3ccccc3c3c4c(c5c6ccccc6n2c5c31)C(=O)NC4` [SS, staurosporine], in the series with RGC-5 cells [2] (0.5 µM SS, 37°C, bright field microscopy), the “time to differentiation morphology” value is on record as at most 1 hour. Further, in the series on RGC-5 cells [2] (SS, room temperature), the “time to completion of morphological changes” value was “approximately 2 hours”. Further, the “toxic concentration (blebbing and disruption of neurite morphology)” value in the series with RGC-5 cells [2] (concentrations exceeding the value) is on record as “exceeding 2 µM”. In the series on RGC-5 cells [3] (setting [8]), the “apoptosis and probe activation upon treatment” value was “readily observed”.
In the case of `COc1cccc2c1C(=O)c1c(O)c3c(c(O)c1C2=O)C[C@@](O)(C(=O)CO)C[C@@H]3O[C@H]1C[C@H](N)[C@H](O)[C@H](C)O1` [doxorubicin], in the series with RGC-5 cells [3], the “apoptosis and probe activation upon treatment” value is reported as “readily observed”.
In the case of `C[C@H](CCC(=O)O)C[C@H](C)C[C@H](C)C(=O)/C=C(\O)[C@H](C)C[C@H](C)C/C=C/[C@@H](C)[C@@H](O)[C@@H](C)[C@@H](O)C[C@@H]1CC[C@@](C)([C@H]2CC[C@@](C)([C@@H](C)O)O2)O1` [ionomycin], the “apoptosis and probe activation upon treatment” value in the series with RGC-5 cells [3] (setting [8]) is listed as “readily observed”.
In the case of “(kkkrkv) linked to a cleavage sequence consisting of L amino acids (KDEVDAPC) [compound 1]”, the kcat/Km with caspase 3 was 435 (FU min^−1 µM^−1)/nM. Further, in the series with RGC-5 cells [4] (2 hr exposure, fluorescence microscopy), the “probe signal in healthy cells” value is recorded as “no significant probe signal”. For the same compound, the “Pearson’s coefficient, LysoTracker compartments and activated probe” value with RGC-5 cells [4] (SS-differentiated RGC-5 cells, 3 hrs) amounted to 0.612; in the series with RGC-5 cells [4] (native RGC-5 cells, 3 hrs) it was 0.566. For the same compound, the “punctate probe signal in LysoTracker-labeled compartments” value in the series on RGC-5 cells [4] (healthy native and SS-differentiated RGC-5 cells, 3 hrs) is recorded as “delayed appearance of punctate signal”. For the same compound, the “coincidence of probe activation with annexin V binding” value in the series on RGC-5 cells [5] was “Identical results”. Moreover, the “detection of RGC apoptosis in vivo” value in series [6] is reported as “detect RGC apoptosis in models of RGC degeneration in vivo”. Moreover, in series [7], the systemic toxicity entry is “without the systemic toxicity of the HIV-1 Tat sequence”.
